≈ marks a conversion by molar mass, not a printed value.
Experiments:
Staphylococcus aureus [1] = assay: Antibacterial activity against methicillin resistant Staphylococcus aureus MFBF 10682 after 18 hrs by serial microdilution broth assay; format: functional; details: MFBF 10682, 18 h
In short: (§1)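 EUCAST-based broth microdilution in Mueller-Hinton broth. Glycerol stock cultures grown in trypticase soy broth 18 h at 37 °C; inoculum in PBS pH 7.4 at 0.5 McFarland, diluted 1:10 in broth. Compounds from DMSO stocks, 1000 to 0.78125 µg/ml; 18 h aerobic, 35 °C, dark. TTC 0.5 mg/ml added, 3 h, then HCl/isopropanol, A490. MIC = lowest concentration giving 50% inhibition vs untreated; duplicates, averaged.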

[2] = Hemolytic activity against human RBC at 100 ug/ml after 1 hr relative to control; format: ADME, cell-based, Erythrocyte; details: red blood cells (RBC), read-out: Activity
[3] = Growth inhibition of human SW620 cells after 72 hrs by MTT assay; format: functional, cell-based; details: SW-620, 72 h
In short: (§2)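 Modified NCI DTP protocol: cells in DMEM with 10% FBS, 2 mM glutamine, antibiotics, 37 °C, 5% CO2; seeded 1 × 10^4 to 3 × 10^4 cells/ml on day 0, exposed to five 10-fold dilutions (10^-8 to 10^-4 M) for 72 h; solvent control. MTT read-out; quadruplicate points in three experiments; IC50 by linear regression of growth percentages bracketing 50%.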

[4] = Antioxidant activity assessed as inhibition of AAPH-induced linoleic acid lipid peroxidation at 1 x 10^-4 M by UV-absorbance method relative to control; format: functional
In short: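 Linoleic acid peroxidation: 16 mM sodium linoleate dispersion in 0.05 M phosphate buffer pH 7.4 at 37 °C under air, initiated by AAPH (40 mM solution); compound at 1 × 10^-4 M; oxidation followed at 234 nm. At least triplicate.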

Staphylococcus aureus [5] = assay: Antibacterial activity against methicillin resistant Staphylococcus aureus MFBF 10679 after 18 hrs by serial microdilution broth assay; format: functional; details: MFBF 10679, 18 h; in short: as §1
[6] = Growth inhibition of human CEM cells after 72 hrs by MTT assay; format: functional, cell-based; details: CCRF-CEM
Enterococcus faecalis [7] = assay: Antibacterial activity against vancomycin susceptible Enterococcus faecalis ATCC 29212 after 18 hrs by serial microdilution broth assay; format: functional; details: ATCC 29212, 18 h
In short: (§3)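 Broth microdilution MIC per EUCAST for aerobic bacteria in Mueller-Hinton broth, serial dilution 1000 to 0.78125 µg/ml from 10 mg/ml DMSO stocks. Inoculum from trypticase soy broth cultures (18 h, 37 °C), set to 0.5 McFarland in PBS pH 7.4, diluted 1:10. 18 h aerobic incubation at 35 °C in dark, then TTC 0.5 mg/ml for 3 h, HCl-isopropanol, A490. MIC = lowest concentration giving 50% inhibition versus untreated; duplicates.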

[8] = Growth inhibition of human MIAPaCa2 cells after 72 hrs by MTT assay; format: functional, cell-based; details: MIA PaCa-2, 72 h
[9] = Cytotoxicity against HEK cells assessed as reduction in cell viability at 6.25 to 100 ug/ml after 24 hrs by MTT assay; format: toxicity, cell-based; details: human, hek293, 24 h
In short: (§4)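 HEK 293 cells, 5 × 10^3 per well, treated next day for 24 h with compound (range within 200 to 1.5625 µg/ml). MTT 0.5 mg/ml in DMEM/10% FBS, 4 h at 37 °C, 5% CO2; formazan in DMSO, A570. Viability as percent of untreated control; triplicates, three independent experiments.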

Staphylococcus aureus [10] = assay: Antibacterial activity against Staphylococcus aureus ATCC 6538 after 18 hrs by serial microdilution broth assay; format: functional; details: ATCC 6538, 18 h; in short: as §3
Candida albicans = assay: Antifungal activity against Candida albicans ATCC 90028 after 18 hrs by serial microdilution broth assay; format: functional; details: ATCC 90028, 18 h
In short: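 Yeast microdilution in RPMI 1640 with glutamine plus 2% glucose, 1000 to 0.78125 µg/ml from 10 mg/ml DMSO stocks. Growth read with XTT (10 mg/ml) mixed 7:1 with menadione (1 mg/ml in acetone), absorbance at 540 nm. MIC taken as lowest concentration giving 50% growth inhibition versus untreated cells; tests in duplicate.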

[11] = Growth inhibition of mouse L1210 cells after 72 hrs by MTT assay; format: functional, cell-based; details: L1210, 72 h
[12] = Growth inhibition of human Molt4/C8 cells after 72 hrs by MTT assay; format: functional, cell-based; details: MOLT-4, 72 h
Staphylococcus aureus [13] = assay: Antibacterial activity against methicillin sensitive Staphylococcus aureus ATCC 25213 after 18 hrs by serial microdilution broth assay; format: functional; details: ATCC 25213, 18 h; in short: as §3
Bacillus spizizenii = assay: Antibacterial activity against Bacillus subtilis ATCC 6633 after 18 hrs by serial microdilution broth assay; format: functional; details: ATCC 6633, 18 h; in short: as §3
Glycine max = assay: Inhibition of soybean LOX assessed as reduction in conversion of sodium linoleate to 13-hydroperoxylinoleic acid at 1 x 10^-4 M relative to control
In short: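 Soybean lipoxygenase incubated at room temperature with sodium linoleate (0.1 mM) and test compound (DMSO stocks); formation of 13-hydroperoxylinoleic acid read at 234 nm. Single-point screening at 1 × 10^-4 M; IC50 from several concentrations. At least triplicate.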

[14] = Growth inhibition of human NCI-H460 cells after 72 hrs by MTT assay; format: functional, cell-based; details: NCI-H460, 72 h; in short: as §2
Pseudomonas aeruginosa [15] = assay: Antibacterial activity against Pseudomonas aeruginosa ATCC 27853 after 18 hrs by serial microdilution broth assay; format: functional; details: ATCC 27853, 18 h; in short: as §3
Enterococcus faecalis [16] = assay: Antibacterial activity against vancomycin resistant Enterococcus faecalis MFBF 11419 after 18 hrs by serial microdilution broth assay; format: functional; details: MFBF 11419, 18 h; in short: as §1
[17] = Antioxidant activity assessed as DPPH radical scavenging activity at 100 uM after 60 mins relative to control; format: functional
In short: (§5)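 Compound in DMSO added to DPPH in absolute ethanol, 0.1 mM final; absorbance at 517 nm after 20 and 60 min at room temperature. At least triplicate.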

[18] = Growth inhibition of human HeLa cells after 72 hrs by MTT assay; format: functional, cell-based
[19] = Growth inhibition of human MCF7 cells after 72 hrs by MTT assay; format: functional, cell-based; details: MCF7, 72 h; in short: as §2
[20] = Antioxidant activity assessed as DPPH radical scavenging activity at 100 uM after 20 mins relative to control; format: functional; in short: as §5
Pseudomonas aeruginosa [21] = assay: Antibacterial activity against multi-drug resistant Pseudomonas aeruginosa MFBF after 18 hrs by serial microdilution broth assay; format: functional; in short: as §1
Bacillus pumilus = assay: Antibacterial activity against Bacillus pumilus NCTC 8241 after 18 hrs by serial microdilution broth assay; format: functional; details: NCTC 8241, 18 h; in short: as §3
Staphylococcus aureus [22] = assay: Antibacterial activity against methicillin sensitive Staphylococcus aureus ATCC 25923 after 18 hrs by serial microdilution broth assay; format: functional; details: ATCC 25923, 18 h; in short: as §1
Pseudomonas aeruginosa [23] = assay: Antibacterial activity against Pseudomonas aeruginosa ATCC 9027 after 18 hrs by serial microdilution broth assay; format: functional; details: ATCC 9027, 18 h; in short: as §1
Bacillus cereus = assay: Antibacterial activity against Bacillus cereus ATCC 11778 after 18 hrs by serial microdilution broth assay; format: functional; details: ATCC 11778, 18 h; in short: as §3
Escherichia coli = assay: Antibacterial activity against Escherichia coli ATCC 10535 after 18 hrs by serial microdilution broth assay; format: functional; details: ATCC 10535, 18 h; in short: as §3
[24] = Cytotoxicity against HEK cells assessed as reduction in cell viability at 3.125 to 25 ug/ml after 24 hrs by MTT assay; format: toxicity, cell-based; details: human, hek293, 24 h; in short: as §4

Row | Structure (SMILES) | MIC50 (Staphylococcus aureus [1]) [µg/mL] | hemolysis at 1 h, 100 ug/ml [2] [%] | IC50 [3] [µM] | inhibition [4] [%] | MIC50 (Staphylococcus aureus [5]) [µg/mL] | IC50 [6] [µM] | MIC50 (Enterococcus faecalis [7]) [µg/mL] | IC50 [8] [µM] | MIC50 (Staphylococcus aureus [10]) [µg/mL] | MIC50 (Candida albicans) [µg/mL] | IC50 [11] [µM] | IC50 [12] [µM] | MIC50 (Staphylococcus aureus [13]) [µg/mL] | MIC50 (Bacillus spizizenii) [µg/mL] | inhibition (Glycine max) [%] | IC50 [14] [µM] | MIC50 (Pseudomonas aeruginosa [15]) [µg/mL] | MIC50 (Enterococcus faecalis [16]) [µg/mL] | Activity [17] [%] | IC50 [18] [µM] | further results
1 | COc1cc(NC(C)CCCNC(=O)Nc2cccc(O)c2)c2ncccc2c1 (stereo not drawn) | 50 (≈ 127 µM) | < 1 | 27 | 66.9 | 100 (≈ 254 µM) | 32 | > 100 | 46 | 20 (≈ 50.7 µM) | > 100 | 25 | 24 | 50 (≈ 127 µM) | 50 (≈ 127 µM) | 50.8 | 25 | 50 (≈ 127 µM) | > 100 | 52.3 | 48 | Activity [9]: Non-Toxic; IC50 [19]: 11 µM; Activity [20]: 48.6%; MIC50 (Pseudomonas aeruginosa [21]): 100 µg/mL (≈ 254 µM); MIC50 (Bacillus pumilus): 12.5 µg/mL (≈ 31.7 µM); MIC50 (Staphylococcus aureus [22]): 50 µg/mL (≈ 127 µM); MIC50 (Pseudomonas aeruginosa [23]): 100 µg/mL (≈ 254 µM); MIC50 (Bacillus cereus): 50 µg/mL (≈ 127 µM); MIC50 (Escherichia coli): 100 µg/mL (≈ 254 µM)
2 | COc1cc(NC(C)CCCNC(=O)Nc2cc(C(F)(F)F)cc(C(F)(F)F)c2)c2ncccc2c1 (stereo not drawn) | > 100 | < 1 | 3.9 | 90.2 | > 100 | 4.1 | > 100 | 4.7 | 1.6 (≈ 3.11 µM) | > 100 | 3.5 | 12 | 12.5 (≈ 24.3 µM) | > 100 | 42.3 | 8.3 | 12.5 (≈ 24.3 µM) | > 100 | 55.2 | 3.1 | IC50 [19]: 1.6 µM; Activity [20]: 51.7%; MIC50 (Pseudomonas aeruginosa [21]): > 100 µg/mL; MIC50 (Bacillus pumilus): 12.5 µg/mL (≈ 24.3 µM); MIC50 (Staphylococcus aureus [22]): 6.3 µg/mL (≈ 12.2 µM); MIC50 (Pseudomonas aeruginosa [23]): 100 µg/mL (≈ 194 µM); Activity [24]: Toxic; MIC50 (Bacillus cereus): 100 µg/mL (≈ 194 µM); MIC50 (Escherichia coli): > 100 µg/mL

Reference: ChEMBL document CHEMBL3875163, “Novel urea and bis-urea primaquine derivatives with hydroxyphenyl or halogenphenyl substituents: Synthesis and biological evaluation” (Eur J Med Chem, 2016)
